Compounds with a hit are over-represented: about 2.9% of the library has one in this group of screens.
SIAE primary: human SIAE inhibitors, primary screen, biochemical, fluorescence polarization, FP-Rh probe, 1536-well HTS; inhibition, % at 9.66 µM; Sialate O-acetylesterase (Homo sapiens), Q9HAT2; AID 1053197, 2014; SIAE FP-Rh probe binding; 0.69% of 370,000 active;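 active = inhibition above a cutoff: mean of compounds within the control limits plus 3 SD of those, cut at about 17% in these data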
PRMT1 FP inh: PRMT1 methyltransferase inhibitors, primary screen, biochemical, fluorescence polarization. recombinant PRMT1, activity-based probe fluorescence polarization. inhibition, % at 2.79 µM. 1.3% of 370,000 active. AID 652257, 2013;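 active = inhibition above about 21% made by adding two undisclosed values, limit read from the data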
TCR-CD3 inh: inhibitors of human TCR-CD3 interaction, primary screen, biochemical, fluorescence, TAMRA-labeled TCR probe; T-cell receptor (TCR); inhibition, % at 9.4 µM; 0.37% of 360,000 active; AID 651800, 2012; in the data active = inhibition above about 19%;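 note: recombinant mutant TCR 2C K166C tagged with TAMRA read by polarization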
ATG4B inhibitor: ATG4B protease inhibitors, primary screen, biochemical, fluorescence, uHTS | Cysteine protease ATG4B (Homo sapiens), Q9Y4P1 | ATG4B cleavage of LC3-PLA2, NBD-HPC fluorescence, 1 h | inhibition, % at 8.33 µM | 0.51% of 340,000 active; in the data active = inhibition above about 40%
HTRA1 inh: HTRA1 serine protease inhibitors, primary screen, biochemical, fluorescence polarization, HTS | recombinant HTRA1, FP-rhodamine activity-based probe | inhibition, % at 5.96 µM | 0.5% of 340,000 active; in the data active = inhibition above about 36%
Target sequence (Q92743 whole entry, looked up): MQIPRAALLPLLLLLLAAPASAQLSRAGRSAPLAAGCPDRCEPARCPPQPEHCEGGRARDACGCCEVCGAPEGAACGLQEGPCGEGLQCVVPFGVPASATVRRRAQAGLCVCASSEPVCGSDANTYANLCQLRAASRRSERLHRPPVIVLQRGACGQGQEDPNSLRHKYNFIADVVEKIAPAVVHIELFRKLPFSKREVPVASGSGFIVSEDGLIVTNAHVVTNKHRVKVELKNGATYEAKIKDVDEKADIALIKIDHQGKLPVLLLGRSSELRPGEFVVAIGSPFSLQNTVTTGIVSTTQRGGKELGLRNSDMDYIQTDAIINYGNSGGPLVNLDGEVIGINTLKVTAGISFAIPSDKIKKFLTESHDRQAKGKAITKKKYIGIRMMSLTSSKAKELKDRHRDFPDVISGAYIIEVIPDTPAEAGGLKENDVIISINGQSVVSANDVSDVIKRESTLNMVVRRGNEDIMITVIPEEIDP
mABHD4 FP: ABHD4 inhibitors, primary screen, biochemical, fluorescence polarization, mouse. (Lyso)-N-acylphosphatidylethanolamine lipase (Mus musculus), Q8VD66. purified mABHD4, FP-Rh probe fluorescence polarization. inhibition, % at 8.92 µM. 0.54% of 370,000 active. AID 720543, 2013;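 active = inhibition exceeding the mean over every tested compound plus 3 SD, cut at about 30% in these data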
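Assay system: mABHD4 protein; medium: HEPES pH 7.0, NaCl, Pluronic buffer; dosing: 8.92 µM, single dose; schedule: 45 min + 60 min at 25 °C; signal: FP readout, ex 525 nm / em 598 nm; read-out: normalized percent inhibition of probe labeling; repeats: single replicate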
ATG4B confirm: ATG4B protease inhibitors, retest, confirmation, biochemical, fluorescence, single concentration. shares compounds with ATG4B inhibitor. ATG4B protease fluorescent substrate cleavage assay. inhibition, % at 8.33 µM. 92% of 320 active. AID 504757, 2011; in the data active = inhibition above about 39%
PLA2 counter: PLA2 enzyme inhibition, counter-screen for ATG4B inhibitor project, biochemical, single concentration, uHTS hits; inhibition, % at 8.33 µM; shares compounds with ATG4B inhibitor; 66% of 1,600 active; purified PLA2, NBD-C6-HPC fluorescence, 45 min; in the data active = inhibition above about 50%
Target sequence (P04054 whole entry, looked up): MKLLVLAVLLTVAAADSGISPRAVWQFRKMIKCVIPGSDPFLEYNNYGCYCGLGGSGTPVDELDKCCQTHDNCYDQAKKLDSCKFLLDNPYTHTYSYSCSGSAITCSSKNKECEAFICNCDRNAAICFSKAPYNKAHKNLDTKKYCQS
Each line names hits and unclear results; the compound was inactive in the other large screens (follow-up assays come after a bar, where shown).

Cc1nc(NC(=O)CSc2cc(C)c3ccccc3n2)c(Cl)cc1Cl	ATG4B inhibitor 41 | PLA2 counter inactive
NC(=O)c1ccc(Oc2ccc(Cl)c3ccccc23)c([N+](=O)[O-])c1	ATG4B inhibitor 62 | PLA2 counter 54
Oc1ccccc1C1CCCCC1c1ccccc1 (centres undefined)	ATG4B inhibitor 52 | PLA2 counter inactive
COc1ccc(/C=C/C(Cc2cccc(C(C)=O)c2)c2ccc(C)cc2)cc1 (centres undefined)	none (no result: TCR-CD3 inh, ATG4B inhibitor, HTRA1 inh)
CCCCn1c(SCC(=O)Nc2cc(C)[nH]n2)nc2ccsc2c1=O	ATG4B inhibitor 45 | ATG4B confirm 56 | PLA2 counter inactive
CCCCCOc1ccc(CSC(=N)N)cc1[N+](=O)[O-]	ATG4B inhibitor 64 | PLA2 counter 61
COP(=O)(CC(=O)O)C(CC(C)C)NC(=O)OCc1ccccc1 (centres undefined)	none (no result: TCR-CD3 inh, ATG4B inhibitor, HTRA1 inh)
COC(=O)c1ccc(-c2ccco2)n1Cc1ccccc1Cl	none
Cc1ccc(-c2c(NC(=O)c3ccccc3)nc3ncccn23)cc1	none (no result: TCR-CD3 inh, ATG4B inhibitor, HTRA1 inh)
COc1ccc(-c2cc(=Nc3ccc(C(=O)O)cc3)c3cc(C)ccc3o2)cc1	ATG4B inhibitor 41 | PLA2 counter 54
COc1ccc(Nc2ccc(C(N)=O)cc2[N+](=O)[O-])cc1	none
COC(=O)[C@]12C[C@H](CC(=O)NCc3ccc(C)o3)C(=O)N(CCc3ccc(OC)c(OC)c3)C1=C[C@H](C(C)(C)C)O[C@@H]2C	none (no result: TCR-CD3 inh, ATG4B inhibitor, HTRA1 inh)
Cc1ccc(S(=O)(=O)/N=C2/NC(=O)/C(=C\c3ccccc3)S2)cc1	none
Cc1ccc(CNS(=O)(=O)c2ccc(C(C)(C)C)cc2)n1C	ATG4B inhibitor 86 | PLA2 counter 89
COc1ccc([N+](=O)[O-])cc1NC(=S)NC(C)=O	none
CC(C)S(=O)(=O)C1=NSC2=NC(=O)/C(=C\c3ccc(-c4ccccc4)o3)C(=N)N21	ATG4B inhibitor 59 | PLA2 counter 56
O=C(NCc1ccccc1)OCCN1C(=O)CCC12CCC(c1ccc(Cl)cc1)CC2 (centres undefined)	none (no result: TCR-CD3 inh, ATG4B inhibitor, HTRA1 inh)
O=C(/C=C/c1ccc(O)c(O)c1)OC(Cc1ccc(O)c(O)c1)C(=O)O (centres undefined)	none
O=c1c2ccccc2nc(-c2ccoc2)n1CCc1ccccc1	ATG4B inhibitor 42 | ATG4B confirm 65 | PLA2 counter inactive
CC(C)c1nc(N2CCN(C(=O)c3ccco3)CC2)c2c3c(sc2n1)CCCC3	ATG4B inhibitor 92 | PLA2 counter 90
Cc1nn(CCCC(=O)Nc2cc(Oc3ccccc3)cc([N+](=O)[O-])c2)c(C)c1[N+](=O)[O-]	ATG4B inhibitor 53 | PLA2 counter 63
O=c1n(Cc2ccccc2Cl)nc2n1-c1ccccc1SC2	ATG4B inhibitor 52 | PLA2 counter 54
CCc1c(C)sc2nc(C(C)C)nc(SCC(=O)N3CCc4ccccc4C3)c12	ATG4B inhibitor 46 (no result: HTRA1 inh) | PLA2 counter 50
Brc1ccc2[nH]c3c(N4CCc5ccccc5C4)ncnc3c2c1	ATG4B inhibitor 48 (no result: SIAE primary, PRMT1 FP inh, TCR-CD3 inh, HTRA1 inh, mABHD4 FP) | PLA2 counter 63
Cc1ccc(S(=O)(=O)NCc2c(Cl)cccc2Oc2ccccc2)cc1	ATG4B inhibitor 63 (no result: SIAE primary, PRMT1 FP inh, TCR-CD3 inh, mABHD4 FP) | PLA2 counter 59
NC(=O)c1cc(N)ccc1N1CCCC1	none
O=C(NNC(=O)c1nn(-c2ccc(F)cc2)ccc1=O)c1ccccc1Cl	ATG4B inhibitor 42 | PLA2 counter inactive
CN1CCN(C(=O)c2cc3sccc3n2CC(=O)c2ccccc2)CC1	none
O=C(COC(=O)c1nc(Cl)ccc1Cl)c1ccc(Cl)s1	none
Cc1nc(NC(C)c2ccccc2)c2c3c(sc2n1)CCC3 (centres undefined)	ATG4B inhibitor 46 (no result: SIAE primary, PRMT1 FP inh, TCR-CD3 inh, mABHD4 FP) | PLA2 counter inactive
O=S1(=O)N(Cc2ccccc2F)CCCN1Cc1c(F)cccc1Cl	ATG4B inhibitor 68 | PLA2 counter 83
COc1ccccc1C(=O)NC(=S)Nc1cccc2cc(O)ccc12	none
COC(=O)[C@]12CCCCC=C1N(Cc1ccc(OC)cc1)C(=O)[C@@H]2CC(=O)NCc1cccc(C(F)(F)F)c1	none (no result: TCR-CD3 inh, ATG4B inhibitor, HTRA1 inh)
O=C(Oc1ccc([N+](=O)[O-])cc1)O[C@H]1CC[C@@]23CCCN2C(=O)CCC[C@H]3C1	none (no result: TCR-CD3 inh, ATG4B inhibitor, HTRA1 inh)
Cc1nc(N2CCN(C(=O)c3ccco3)CC2)c2c3c(sc2n1)CCC3	ATG4B inhibitor 67 | PLA2 counter 71
O=C(Nc1nc(-c2cccs2)c(-c2cccs2)s1)C1CCCC1	ATG4B inhibitor 50 | PLA2 counter 60
O=C(CN1CCCCC1)Nc1ccccc1-c1ccccc1	ATG4B inhibitor 46 | PLA2 counter 59
COC(=O)C1CN(Cc2cn(Cc3ccc(F)cc3)nn2)CCS(=O)(=O)N1Cc1ccc(C)cc1 (centres undefined)	none (no result: TCR-CD3 inh, ATG4B inhibitor, HTRA1 inh)
CCCCCCCCCCOC(=O)Cn1c(COc2ccccc2C)[n+](C)c2ccccc21	none (no result: SIAE primary, PRMT1 FP inh, TCR-CD3 inh, mABHD4 FP)
O=C(Cc1cccs1)NC1CCCCN(Cc2cccc(Cl)c2)C1=O (centres undefined)	none (no result: TCR-CD3 inh, ATG4B inhibitor, HTRA1 inh)
O=C(Oc1c(-c2ccccc2)c(=O)n2c3c(cccc13)CC2)c1ccc(Cl)cc1	ATG4B inhibitor 62 | PLA2 counter 67
COC(=O)[C@]12C[C@H](CC(=O)NCc3cccc(C(F)(F)F)c3)C(=O)N(Cc3cccc4ccccc34)C1=C[C@H](COCc1ccccc1)O[C@@H]2C	none (no result: TCR-CD3 inh, ATG4B inhibitor, HTRA1 inh)
CCc1ccccc1OCC(=O)Nc1cc(S(=O)(=O)N(CC)CC)ccc1N1CCOCC1	ATG4B inhibitor 54 | PLA2 counter 92
COc1ccc(CNc2ncnc3c2[nH]c2ccccc23)cc1	ATG4B inhibitor 47 (no result: HTRA1 inh) | PLA2 counter 71
CCn1c(O)c(/C=C2\C=Nc3ccccc32)sc1=Nc1ccccc1	ATG4B inhibitor 43 | PLA2 counter inactive
O=C(NNc1nc2cc3c(cc2s1)OCCO3)c1ccccc1	none
Cc1ccc(/C=c2\sc3nc(-c4ccccc4Br)nn3c2=O)o1	ATG4B inhibitor 48 | PLA2 counter inactive
C#CCNC(=O)C[C@H]1C[C@@]2(C(=O)OC)C(=C[C@H](C(C)(C)C)O[C@@H]2C)N(Cc2ccc(Cl)cc2Cl)C1=O	none (no result: TCR-CD3 inh, ATG4B inhibitor, HTRA1 inh)
Cc1ccc(N2C(=O)C3C4C=CC(C4)C3C2=O)cc1 (centres undefined)	none
